Assay [1] relates to HCT-116. Nature of the assay: Antiproliferative activity against human HCT116 cells after 24 hrs by MTT assay. The assay is classed as functional, cell-based. The following applies: HCT-116, 24 h. In a few lines:
(§1)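 Seeded at 1 × 10⁴ cells per well, incubated 24 h before treatment. MTT (20 µL of 5 mg/mL in PBS) added per well and incubated until purple precipitate appeared. Medium removed, precipitate dissolved in 150 µL DMSO, shaken 10 min, absorbance read at 570 nm. Growth expressed as percentage of untreated control.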
(In general: Formazan colour is commonly taken as a measure of viable cells.)

In assay [2] the test system is HepG2. The assay can be described thus: Cell cycle arrest in human HepG2 cells assessed as accumulation at G2/M-phase at 0.125 uM after 24 hrs by propidium iodide staining-based flow cytometric analysis (reference value: 25.5%). The assay is classed as functional. In a few lines:
(§2)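 HepG2 cells (2 × 10⁵) cultured 24 h, then given 0.1% DMSO vehicle or compound for 24 h. Fixed in ice-chilled methanol at least 30 min at 4 °C, washed twice with PBS, then stained 0.5 h at 37 °C in PBS with 1 mg/mL RNase A and propidium iodide. DNA content measured by flow cytometry for phase distribution.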
In general terms: Flow cytometry measures light scatter and fluorescence of single cells or particles in a stream.

The subject of assay [3] is PC-3. The assay can be described thus: Antiproliferative activity against human PC3 cells after 24 hrs by MTT assay. Particulars: PC-3, 24 h. The assay is classed as functional, cell-based. In short, it runs like this: as §1
The subject of assay [4] is K562. The assay can be described thus: Antiproliferative activity against human K562 cells after 24 hrs by MTT assay. The assay is classed as functional, cell-based. Particulars: K562, 24 h. In short, it runs like this:
as §1

Assay [5] can be described thus: Antiproliferative activity against vincristine resistant human HCT8 cells after 24 hrs by MTT assay. The following applies: HCT-8, 24 h. The assay is classed as functional, cell-based. In short, it runs like this:
as §1

The test system of assay [6] is HepG2. The assay can be described thus: Induction of apoptosis in human HepG2 cells after 48 hrs by propidium iodide staining-based flow cytometric analysis. The assay is classed as functional, cell-based.
Assay [7] concerns HepG2. Nature of the assay: Cell cycle arrest in human HepG2 cells assessed as accumulation at S-phase at 0.50 uM after 24 hrs by propidium iodide staining-based flow cytometric analysis (reference value: 32%). The assay is classed as functional. In short, it runs like this:
as §2

The species named for assay [8] is Rattus norvegicus. Nature of the assay: Inhibition of rat tubulin polymerization at 10 uM measured for 60 mins by luminometric analysis.
Assay [9] relates to HepG2. The assay can be described thus: Cell cycle arrest in human HepG2 cells assessed as accumulation at G2/M-phase at 0.25 uM after 24 hrs by propidium iodide staining-based flow cytometric analysis (reference value: 25.5%). The assay is classed as functional. In short, it runs like this: as §2
For assay [10], the system named is HepG2. The assay can be described thus: Cell cycle arrest in human HepG2 cells assessed as accumulation at S-phase at 0.25 uM after 24 hrs by propidium iodide staining-based flow cytometric analysis (reference value: 32%). The assay is classed as functional. In short, it runs like this: as §2
The test system of assay [11] is HepG2. The assay can be described thus: Cell cycle arrest in human HepG2 cells assessed as accumulation at G1-phase at 0.50 uM after 24 hrs by propidium iodide staining-based flow cytometric analysis (reference value: 42.5%). The assay is classed as functional. In short, it runs like this: as §2
Assay [12] deals with HepG2. Nature of the assay: Antiproliferative activity against human HepG2 cells after 24 hrs by MTT assay. The following applies: HepG2, 24 h. The assay is classed as functional, cell-based. In short, it runs like this:
as §1

Assay [13] concerns HepG2. The assay can be described thus: Cell cycle arrest in human HepG2 cells assessed as accumulation at G1-phase at 0.125 uM after 24 hrs by propidium iodide staining-based flow cytometric analysis (reference value: 42.5%). The assay is classed as functional. In a few lines: as §2
Assay [14] has as its system HepG2. The assay can be described thus: Cell cycle arrest in human HepG2 cells assessed as accumulation at G2/M-phase at 0.375 uM after 24 hrs by propidium iodide staining-based flow cytometric analysis (reference value: 25.5%). The assay is classed as functional. In a few lines: as §2
Assay [15] in a line: Cytotoxicity against human LO2 cells after 24 hrs by MTT assay. The following applies: L02, 24 h. The assay is classed as cell-based. In short, it runs like this:
as §1

In assay [16] the test system is HepG2. Nature of the assay: Antitumor activity against human HepG2 cells xenografted in BALB/c nude mouse assessed as tumor growth inhibition at 30 mg/kg, iv administered once every 2 days for 21 days measured every 3 days up to 35 days relative to control. The assay is classed as functional. The following applies: read-out: TGI. In a few lines: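 Female BALB/c nude mice, six weeks old (16–18 g), inoculated in the right gluteal region with 1 × 10⁷ HepG2 cells in 0.1 mL DMEM. At 100 mm³, randomized into four groups of six. Tail-vein dosing every other day for 21 days; vehicle control on the same schedule; 5-Fu 5 mg/kg iv daily as reference. Caliper measurement every 3 days, volume = π/6 × length × width × width. Compared with control by t test.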

Assay [17] relates to HepG2. The assay can be described thus: Cell cycle arrest in human HepG2 cells assessed as accumulation at G2/M-phase after 24 hrs by propidium iodide staining-based flow cytometric analysis. The assay is classed as functional. In short, it runs like this:
as §2

The test system of assay [18] is HepG2. Nature of the assay: Cell cycle arrest in human HepG2 cells assessed as accumulation at G2/M-phase at 0.50 uM after 24 hrs by propidium iodide staining-based flow cytometric analysis (reference value: 25.5%). The assay is classed as functional. In short, it runs like this: as §2
The test system of assay [19] is A549. The assay can be described thus: Antiproliferative activity against human A549 cells after 24 hrs by MTT assay. The following applies: A549, 24 h. The assay is classed as functional, cell-based. In short, it runs like this: as §1
Assay [20] relates to HepG2. The assay can be described thus: Cell cycle arrest in human HepG2 cells assessed as accumulation at S-phase at 0.125 uM after 24 hrs by propidium iodide staining-based flow cytometric analysis (reference value: 32%). The assay is classed as functional. In short, it runs like this: as §2
In assay [21] the test system is HepG2. The assay can be described thus: Cell cycle arrest in human HepG2 cells assessed as accumulation at G1-phase at 0.375 uM after 24 hrs by propidium iodide staining-based flow cytometric analysis (reference value: 42.5%). The assay is classed as functional. In a few lines: as §2
The nature of assay [22]: Antiproliferative activity against taxol resistant human HCT8 cells after 24 hrs by MTT assay. The following applies: HCT-8, 24 h. The assay is classed as functional, cell-based. In short, it runs like this:
as §1

The subject of assay [23] is MCF7. Nature of the assay: Antiproliferative activity against human MCF7 cells after 24 hrs by MTT assay. The assay is classed as functional, cell-based. Particulars: MCF7, 24 h. In a few lines: as §1
Assay [24] in a line: Antiproliferative activity against human […] cells after 24 hrs by MTT assay. The assay is classed as functional, cell-based. In short, it runs like this: as §1
Assay [25] has as its system HepG2. Nature of the assay: Cell cycle arrest in human HepG2 cells assessed as accumulation at S-phase at 0.375 uM after 24 hrs by propidium iodide staining-based flow cytometric analysis (reference value: 32%). The assay is classed as functional. In a few lines:
as §2

For assay [26], the system named is SK-OV-3. The assay can be described thus: Antiproliferative activity against human SKOV3 cells after 24 hrs by MTT assay. The assay is classed as functional, cell-based. Particulars: SK-OV-3, 24 h. In short, it runs like this: as §1
Assay [27] deals with HepG2. The assay can be described thus: Antitumor activity against human HepG2 cells xenografted in BALB/c nude mouse assessed as tumor growth inhibition at 5 mg/kg, iv administered once every 2 days for 21 days measured every 3 days up to 35 days relative to control. The assay is classed as functional. The following applies: read-out: TGI. In a few lines: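 Female BALB/c nude mice, six weeks old (16–18 g), inoculated in the right gluteal region with 1 × 10⁷ HepG2 cells in 0.1 mL DMEM. When tumours reached 100 mm³, mice were randomised into four groups of six. Dosing was by tail-vein injection; the vehicle group followed the test schedule. Tumours were measured by caliper every 3 days, with volume = π/6 × length × width × width.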

Activity calls are given as the source filed them. The calls are words filed in the database; no cut-off is given here.

As usually defined, the IC50 is the midpoint of a concentration-inhibition curve. Low values mean greater potency in that assay, high ones weaker potency in that assay. `CCC(=O)Oc1ccc(C(=O)/C=C/c2ccc3c(ccn3C)c2)c2c1C=CC(C)(C)O2`: the IC50 is 1280 nM in assay [1]; 650 nM in assay [3]; 800 nM in assay [4]; 450 nM in assay [5]; 220 nM in assay [12]; greater than 10000 nM in [15]. Besides, the half-inhibitory concentration (IC50) in assay [19] is 680 nM; in assay [22] it was 1600 nM; in [23], 1500 nM; in [24], 1800 nM; in assay [26], 230 nM. The Activity in assay [2] was 26.2%; in [6], “Dose-dependent effect”; in assay [7] it was 12.4%; in [9], 60.7%; in assay [10], 35%; in assay [11], 1.6%. Further, the Activity in assay [13] was 30.7%; in assay [14], 75%; in assay [17], “Dose-dependent effect”; in assay [18], 86%; in assay [20] it was 43.1%; in assay [21] it was 2.5%. In addition, the Activity in assay [25] is 22.5%. The inhibition result in [8] is “Active”. Also, the inhibition in vivo at 30 mg/kg in [16] stood at 56.6%.
As for `O=c1[nH]cc(F)c(=O)[nH]1` [FLUOROURACIL], in [27], the inhibition in vivo at 5 mg/kg was found to be 25.9%.

These data come from ChEMBL document CHEMBL3232988, “Design, synthesis and biological evaluation of a series of pyrano chalcone derivatives containing indole moiety as novel anti-tubulin agents” (Bioorg Med Chem, 2014).
